Experimental data taken from paper PMC8851504 (Proceedings of the National Academy of Sciences of the …, 2022).
Bridge positions count the residues as written; N and C are the ends. Ends that are not written are not given here.

Experiments:
[1] = tested on: human ErbB1 receptor (hErbB1) transiently expressed in HEK293T cells; test: BRET assay of ligand-induced ErbB1 activation; format: cell-based; settings: for Agonism at / potency on mammalian ErbB1 (summary in words): summary statement
[2] = tested on: hypersensitivity of the injected paw in mice; test: Time course of hypersensitivity; format: in vivo, mouse (C57BL/6J); settings: intraplantar injection in mice
In short: (§1)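 Male C57BL/6J mice (5 wk old) were given 200 pmol test compound, or vehicle alone, by shallow intraplantar hind-paw injection in 20 µL saline with 0.1% BSA. After 30 min acclimatisation on bar-bottom enclosures, paw-withdrawal thresholds were measured. Mechanical thresholds used automatic von Frey and thermal thresholds an automated thermal device. Readings were taken 3 d before injection and at 1 h–7 d, blinded, n = 6/group, two-way ANOVA with Šídák's test.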

[3] = tested on: crickets (Acheta domesticus); test: Cricket righting assay after injection; format: in vivo; settings: intraabdominal injection, up to 41 nmol/g (as stated in main text)
In short: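 House crickets (average mass 50 mg) received intraabdominal injections of 2 μL water or test compound at 1.4 to 41.5 nmol/g. Each cricket was then placed on its back and the time taken to right itself was recorded. Treated and water groups were compared by one-way ANOVA with Šídák's test.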

[4] = tested on: sheep blowflies (Lucilia cuprina); test: Sheep blowfly paralysis/survival assay after injection; format: in vivo; settings: intraabdominal injection, up to 41 nmol/g (as stated in main text)
paw inflammation in mice = test: Paw inflammation: visual inspection and paw thickness by calipers; format: in vivo, mouse (C57BL/6J); settings: 200 pmol i.pl.; over the time course of the experiment
In short: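 In male C57BL/6J mice, 200 pmol test compound, or vehicle alone, was injected intraplantar in 20 µL saline with 0.1% BSA. The injected paw was inspected for swelling and reddening at each time point up to 7 d. At 3 d, both hind paws were measured with electronic calipers and expressed as an ipsilateral/contralateral ratio. Groups were n = 6, compared by unpaired t test.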

[5] = tested on: fruit flies (Drosophila melanogaster); test: Fruit fly paralysis/survival assay after injection; format: in vivo; settings: intraabdominal injection, up to 41 nmol/g (as stated in main text)
[6] = tested on: paw-withdrawal threshold to thermal stimulus in mice; test: Paw-withdrawal threshold to thermal stimulus; format: in vivo, mouse (C57BL/6J); settings: 200 pmol i.pl.; measured 1 h to 7 d; vs saline; n = 6 per group
In short: as §1

[7] = tested on: Erk1/2 phosphorylation downstream of human ErbB1 in HEK293 cells; format: cell-based; settings: comparison with hEGF; 2.5 or 10 nM; n = 3
In short: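 HEK293 cells at ~80% confluence were transfected with 15 ng human ErbB1 plasmid (Lipofectamine LTX) and grown 24 h in DMEM with 10% FBS. […] RIPA lysates containing protease and phosphatase inhibitors were run on SDS-PAGE and probed for phospho-Erk1/2 and GAPDH by fluorescent immunoblot. Phospho-Erk was normalised to GAPDH; n = 3, one-way ANOVA with Šídák's test.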

[8] = tested on: paw-withdrawal threshold to mechanical stimulus in mice; test: Paw-withdrawal threshold to mechanical stimulus; format: in vivo, mouse (C57BL/6J); settings: 200 pmol i.pl.; measured 1 h to 7 d; vs saline; n = 6 per group
In short: as §1

Substance	Agonism at / potency on mammalian ErbB1 (summary in words) [1]	Hypersensitivity of the injected paw (summary in words) [2]	Activity at hErbB1 (in words) ([1]; BRET, HEK293T cells, Fig. 3A: stimulation with 100 nM ligand)	Effect on crickets after injection [3]	Effect on blowflies after injection [4]	Visual signs of inflammation (e.g., redness or swelling) (paw inflammation in mice)	Effect on fruit flies after injection [5]	Paw-withdrawal threshold to thermal stimulus [6]	Erk1/2 phosphorylation compared with hEGF [7]	Paw-withdrawal threshold to mechanical stimulus [8]
Mg1a (GDISDYGDPCSDDLKDYCIHGDCFFLKELNQPACRCYTGYYGSRCEHIDHN; disulfide 10-23, 18-34, 36-45)	potent agonist of the mammalian EGF receptor ErbB1	long-lasting hypersensitivity								
rMg1a: Mg1a produced by recombinant expression in bacteria with an additional Gly residue at the N terminus (GDISDYGDPCSDDLKDYCIHGDCFFLKELNQPACRCYTGYYGSRCEHIDHN; not fully specified; left off: His6, N-terminal, cleaved | MBP, N-terminal, cleaved)	potent ligand of mammalian ErbB1 with activity comparable to that of hEGF		active at hErbB1	no effect	no effect	no visual signs of inflammation	no effect	significant decrease	equivalent to that caused by hEGF	significant decrease
